In publication PMC3428732 (Analytical chemistry, 2012):
Square brackets hold non-standard residues; d marks the D form. Peptide text beside a SMILES is read from it. * marks the point of attachment. 6FAM = O=C1OC2(c3ccc(O)cc3Oc3cc(O)ccc32)c2cc(C(=O)*)ccc21; Phe(F5) = N[C@@H](Cc1c(F)c(F)c(F)c(F)c1F)C(=O)O; NMeR = CN[C@@H](CCCNC(=N)N)C(=O)O; NMeF = CN[C@@H](Cc1ccccc1)C(=O)O; βAla = NCCC(=O)O

Tests used:
PKBα kinase = PKBα kinase (Homo sapiens, UniProt P31749); experiment: in vitro kinase assay with purified PKBα; type: biochemical
How it was run: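 Active purified PKBα (6 nM) with N-terminally fluorescein-labelled peptide substrate (25 μM) at 30 °C. Buffer: 8 mM MOPS pH 7.0, 0.2 mM EDTA, 4 mM MgCl₂, 1 mM ATP. Aliquots were removed over time and stopped by heating at 90 °C for 4 min. Phosphorylation was quantified by CE-LIF. Triplicates used different enzyme aliquots on different days; mean ± SD.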

[1] = Peptide degradation in a HeLa cytosolic lysate; type: in vitro ADME, human; conditions: for half-life at 1 μM: human, HeLa cytosolic lysate
How it was run: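 Fluorescein-labelled peptide (1 μM) incubated at 37 °C with HeLa or LNCaP cytosolic lysate (3 mg mL⁻¹ total protein). Aliquots were quenched with HCl to 100 mM final; the 0 min point was acidified before peptide addition. Products were separated by CE-LIF, and fragments were identified by spiking in 250 nM standards. Initial rates were taken from the 0 and 5 min points, normalised to cytosolic protein (zmol pg⁻¹ s⁻¹). Triplicates used different lysates; mean ± SD.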

[2] = test system: PKB activity in single LNCaP cells; experiment: Peptide phosphorylation in single LNCaP cells; type: cell-based, human; conditions: LNCaP cells pre-incubated with 500 nM wortmannin (10 min), then loaded with VI-B, 5 min; n = 10

PKBα kinase, sequence (P31749 whole entry): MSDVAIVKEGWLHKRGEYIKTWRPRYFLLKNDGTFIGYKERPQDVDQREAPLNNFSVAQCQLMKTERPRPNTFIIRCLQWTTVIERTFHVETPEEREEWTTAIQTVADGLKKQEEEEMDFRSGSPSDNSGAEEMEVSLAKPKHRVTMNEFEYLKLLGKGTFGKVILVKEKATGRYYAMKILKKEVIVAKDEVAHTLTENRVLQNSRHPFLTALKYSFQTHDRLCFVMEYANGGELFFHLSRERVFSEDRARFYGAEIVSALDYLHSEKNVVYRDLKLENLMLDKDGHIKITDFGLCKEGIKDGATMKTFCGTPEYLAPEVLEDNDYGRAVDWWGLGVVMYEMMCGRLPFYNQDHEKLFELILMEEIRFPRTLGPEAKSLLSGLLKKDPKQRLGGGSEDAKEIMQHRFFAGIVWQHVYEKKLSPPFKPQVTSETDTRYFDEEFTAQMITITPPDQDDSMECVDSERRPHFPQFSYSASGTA

half-life at 1 μM [1] | Structure (SMILES) | further results
2 min | C[C@H](NC(=O)[C@H](C)NC(=O)[C@H](CCCNC(=N)N)N(C)C(=O)[C@@H]1CCCN1C(=O)[C@H](CCCNC(=N)N)NC(=O)CNC(=O)c1ccc2c(c1)C1(OC2=O)c2ccc(O)cc2Oc2cc(O)ccc21)C(=O)N[C@H](C(=O)N[C@@H](Cc1ccccc1)C(=O)N[C@@H](C)C(=O)N[C@@H](CCC(=O)O)C(=O)NCC(N)=O)[C@@H](C)O [III-B, 6FAM-GRP-MeArg-AATFAEG] (6FAM-GRP[NMeR]AATFAEG-NH2) | fold longer t50%P than peptide I (PKBα kinase): more than 50 X; 6-residue fragment (alanine-threonine bond hydrolysis), % of all peptide present ([1]; HeLa lysate, within 15 min): 92%
17 min | C[C@H](NC(=O)[C@H](C)NC(=O)[C@@H](CCCNC(=N)N)NC(=O)[C@@H]1CCCN1C(=O)[C@H](CCCNC(=N)N)NC(=O)CNC(=O)c1ccc2c(c1)C1(OC2=O)c2ccc(O)cc2Oc2cc(O)ccc21)C(=O)N[C@H](C(=O)N[C@@H](Cc1ccccc1)C(=O)N[C@@H](C)C(=O)N[C@@H](CCC(=O)O)C(=O)NCC(N)=O)[C@@H](C)O [III-D, 6FAM-GRP-DArg-AATFAEG] (6FAM-GRP[dR]AATFAEG-NH2) | –
14 min | C[C@H](NC(=O)[C@H](Cc1ccccc1)NC(=O)[C@@H](NC(=O)CCNC(=O)[C@H](C)NC(=O)[C@H](CCCNC(=N)N)N(C)C(=O)[C@@H]1CCCN1C(=O)[C@H](CCCNC(=N)N)NC(=O)CNC(=O)c1ccc2c(c1)C1(OC2=O)c2ccc(O)cc2Oc2cc(O)ccc21)[C@@H](C)O)C(=O)N[C@@H](CCC(=O)O)C(=O)NCC(N)=O [IV-A, 6FAM-GRP-MeArg-A-βAla-TFAEG] (6FAM-GRP[NMeR]A[βAla]TFAEG-NH2) | –
32 min | C[C@H](NC(=O)[C@H](Cc1ccccc1)NC(=O)[C@@H](NC(=O)[C@@H](C)NC(=O)[C@H](C)NC(=O)[C@H](CCCNC(=N)N)N(C)C(=O)[C@@H]1CCCN1C(=O)[C@H](CCCNC(=N)N)NC(=O)CNC(=O)c1ccc2c(c1)C1(OC2=O)c2ccc(O)cc2Oc2cc(O)ccc21)[C@@H](C)O)C(=O)N[C@@H](CCC(=O)O)C(=O)NCC(N)=O [IV-B, 6FAM-GRP-MeArg-A-DAla-TFAEG] (6FAM-GRP[NMeR]A[dA]TFAEG-NH2) | –
37 min | C[C@H](NC(=O)[C@H](Cc1ccccc1)NC(=O)[C@@H](NC(=O)[C@H](CCC(=O)O)NC(=O)[C@H](C)NC(=O)[C@H](CCCNC(=N)N)N(C)C(=O)[C@@H]1CCCN1C(=O)[C@H](CCCNC(=N)N)NC(=O)CNC(=O)c1ccc2c(c1)C1(OC2=O)c2ccc(O)cc2Oc2cc(O)ccc21)[C@@H](C)O)C(=O)N[C@@H](CCC(=O)O)C(=O)NCC(N)=O [IV-C, 6FAM-GRP-MeArg-A-Glu-TFAEG] (6FAM-GRP[NMeR]AETFAEG-NH2) | –
14 min | C[C@H](NC(=O)[C@H](Cc1ccccc1)NC(=O)[C@@H](NC(=O)[C@H](Cc1ccccc1)NC(=O)[C@H](C)NC(=O)[C@H](CCCNC(=N)N)N(C)C(=O)[C@@H]1CCCN1C(=O)[C@H](CCCNC(=N)N)NC(=O)CNC(=O)c1ccc2c(c1)C1(OC2=O)c2ccc(O)cc2Oc2cc(O)ccc21)[C@@H](C)O)C(=O)N[C@@H](CCC(=O)O)C(=O)NCC(N)=O [IV-D, 6FAM-GRP-MeArg-A-FTFAEG] (6FAM-GRP[NMeR]AFTFAEG-NH2) | fold faster t50%P than peptide III-B (PKBα kinase): over 30 X
2 min | C[C@H](NC(=O)[C@H](Cc1ccccc1)NC(=O)[C@@H](NC(=O)[C@H](Cc1ccccc1)N(C)C(=O)[C@H](C)NC(=O)[C@H](CCCNC(=N)N)N(C)C(=O)[C@@H]1CCCN1C(=O)[C@H](CCCNC(=N)N)NC(=O)CNC(=O)c1ccc2c(c1)C1(OC2=O)c2ccc(O)cc2Oc2cc(O)ccc21)[C@@H](C)O)C(=O)N[C@@H](CCC(=O)O)C(=O)NCC(N)=O [IV-E, 6FAM-GRP-MeArg-A-MePhe-TFAEG] (6FAM-GRP[NMeR]A[NMeF]TFAEG-NH2) | –
88 min | C[C@H](NC(=O)[C@H](Cc1c(F)c(F)c(F)c(F)c1F)NC(=O)[C@@H](NC(=O)[C@H](Cc1ccccc1)NC(=O)[C@H](C)NC(=O)[C@H](CCCNC(=N)N)N(C)C(=O)[C@@H]1CCCN1C(=O)[C@H](CCCNC(=N)N)NC(=O)CNC(=O)c1ccc2c(c1)C1(OC2=O)c2ccc(O)cc2Oc2cc(O)ccc21)[C@@H](C)O)C(=O)N[C@@H](CCC(=O)O)C(=O)NCC(N)=O [V-A, 6FAM-GRP-MeArg-AFT-Phe(F5)-AEG] (6FAM-GRP[NMeR]AFT[Phe(F5)]AEG-NH2) | –
895 min | C[C@H](NC(=O)[C@H](CCCNC(=N)N)N(C)C(=O)[C@@H]1CCCN1C(=O)[C@H](CCCNC(=N)N)NC(=O)CNC(=O)c1ccc2c(c1)C1(OC2=O)c2ccc(O)cc2Oc2cc(O)ccc21)C(=O)N[C@@H](Cc1ccccc1)C(=O)N[C@H](C(=O)N[C@@H](Cc1ccccc1)C(=O)N[C@H](C)C(=O)N[C@@H](CCC(=O)O)C(=O)NCC(N)=O)[C@@H](C)O [V-B, 6FAM-GRP-MeArg-AFTF-DAla-EG] (6FAM-GRP[NMeR]AFTF[dA]EG-NH2) | fold greater t1/2 than peptide IV-D ([1]; HeLa lysate): over 60 X
– | COC[C@H]1OC(=O)c2coc3c2[C@@]1(C)C1=C(C3=O)[C@@H]2CCC(=O)[C@@]2(C)C[C@H]1OC(C)=O [wortmannin, Wortmannin] | formation of phosphorylated product of VI-B [2]: 13% ± 12%
